Assay results: ChEMBL document CHEMBL1122785, “Synthesis and evaluation of a series of 2'-O-acyl derivatives of 9-beta-D-arabinofuranosyladenine as antiherpes agents” (J Med Chem, 1984)
In brackets after ≈: the same amount, converted by molar mass.

Assays:
[1] = Solubility of 10 mg compound in aqueous buffer at pH 7.3 and 37 degree Centigrade after 8.0 hr; format: physicochemical; settings: read-out: Concentration
Procedure, shortened: (§1)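 Crystalline compound (stated amount) was agitated in 1 mL phosphate-buffered saline (NaH2PO4/NaCl, pH 7.3) at 37 °C. At each time point samples were centrifuged 5 min at 14000 rpm. Supernatant was diluted in mobile phase and quantified by HPLC against standards. Concentrations were corrected for prodrug decomposition.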

[2] = Solubility of 10 mg compound in aqueous buffer at pH 7.3 and 37 degree Celsius after 13.5 hr; format: physicochemical; settings: read-out: Concentration; procedure, shortened: as §1
[3] = Solubility of 10 mg compound in aqueous buffer at pH 7.3 and 37 degree Celsius after 4.0 hr; format: physicochemical; settings: read-out: Concentration; procedure, shortened: as §1
[4] = Compound was evaluated for the octanol/water partition coefficient at 37 degree Celsius at 24.5 hour; format: physicochemical
Procedure, shortened: (§2)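 Dilute aqueous solutions were equilibrated with 1-octanol at 37 °C. At each sampling interval the tubes were centrifuged. Aliquots of the octanol layer, then of the water layer, were diluted into methanol and stored at -20 °C for analysis.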

[5] = Compound was evaluated for the octanol/water partition coefficient at 37 degree Celsius at 3.0 hr; format: physicochemical; procedure, shortened: as §2
[6] = Compound was evaluated for the octanol/water partition coefficient at 37 degree Celsius at 4.5 hour; format: physicochemical; procedure, shortened: as §2
Human alphaherpesvirus 1 [7] = experiment: virus rating as the measure of the activity against herpes simplex virus type 1(strain 377); format: functional
Human alphaherpesvirus 1 [8] = experiment: In vitro activity against herpes simplex virus type 1(strain 377) and the minimum inhibitory concentration was determined; format: functional
[9] = Solubility of 20 mg compound in aqueous buffer at pH 7.3 and 37 degree Celsius after 13.5 hr; format: physicochemical; settings: read-out: Concentration; procedure, shortened: as §1
[10] = Solubility of 20 mg compound in aqueous buffer at pH 7.3 and 37 degree Celsius after 4.0 hr; format: physicochemical; settings: read-out: Concentration; procedure, shortened: as §1
[11] = Solubility of 20 mg compound in aqueous buffer at pH 7.3 and 37 degree Centigrade after 8.0 hr; format: physicochemical; settings: read-out: Concentration; procedure, shortened: as §1
[12] = Compound was evaluated for the octanol/water partition coefficient at 37 degree Celsius at 1.0hr; format: physicochemical; settings: 1 h; procedure, shortened: as §2
[13] = Compound was evaluated for the octanol/water partition coefficient at 37 degree Celsius at 10.5 hour; format: physicochemical; procedure, shortened: as §2
[14] = Solubility of 150 mg compound in aqueous buffer at pH 7.3 and 37 degree Celsius after 4.0 hr; format: physicochemical; settings: read-out: Concentration; procedure, shortened: as §1
[15] = Solubility of 150 mg compound in aqueous buffer at pH 7.3 and 37 degree Celsius after 8.0 hr; format: physicochemical; settings: read-out: Concentration; procedure, shortened: as §1
Human alphaherpesvirus 1 [16] = experiment: Compound was evaluated for its activity against herpes simplex virus type 1(strain 377) and the minimum inhibitory concentration was determined; format: functional

Row | Compound | solubility at 8 h [1] [mg/mL] | solubility at 13.5 h [2] [mg/mL] | solubility at 4 h [3] [mg/mL] | Partition coefficient [4] | Partition coefficient [5] | Partition coefficient [6] | MIC50 (Human alphaherpesvirus 1 [8]) [µg/mL] | solubility at 13.5 h [9] [mg/mL] | solubility at 4 h [10] [mg/mL] | solubility at 8 h [11] [mg/mL] | Partition coefficient [12] | Partition coefficient [13] | solubility at 4 h [14] [mg/mL] | solubility at 8 h [15] [mg/mL] | MIC50 (Human alphaherpesvirus 1 [16]) [µg/mL] | VR (Human alphaherpesvirus 1 [7])
1 | CCCCC(=O)O[C@H]1C(n2cnc3c(N)ncnc32)O[C@H](CO)[C@@H]1O (some centres undefined) |  |  |  | 2.8 | 2.5 | 2.2 | 56.8 (≈ 0.162 mM) | 11 (≈ 31.3 mM) | 9.28 (≈ 26.4 mM) | 10.8 (≈ 30.7 mM) | 2.5 | 3 |  |  |  | 2.6
2 | CC(=O)O[C@H]1C(n2cnc3c(N)ncnc32)O[C@H](CO)[C@@H]1O (some centres undefined) |  |  |  | 0.122 | 0.134 | 0.118 | 26.2 (≈ 0.0847 mM) |  |  |  | 0.149 | 0.127 | 93.6 (≈ 303 mM) | 93.6 (≈ 303 mM) |  | 2.3
3 | Nc1ncnc2c1ncn2[C@@H]1O[C@H](CO)[C@@H](O)[C@@H]1O [VIDARABINE] |  |  |  |  |  |  |  |  |  |  |  |  |  |  | 9.5 (≈ 0.0355 mM) | 2

Now from value to compound, other results behind:

Row | solubility at 8 h [1] [mg/mL] | solubility at 13.5 h [2] [mg/mL] | solubility at 4 h [3] [mg/mL] | Partition coefficient [4] | Partition coefficient [5] | Partition coefficient [6] | MIC50 (Human alphaherpesvirus 1 [8]) [µg/mL] | solubility at 13.5 h [9] [mg/mL] | solubility at 4 h [10] [mg/mL] | solubility at 8 h [11] [mg/mL] | Partition coefficient [12] | Partition coefficient [13] | solubility at 4 h [14] [mg/mL] | solubility at 8 h [15] [mg/mL] | MIC50 (Human alphaherpesvirus 1 [16]) [µg/mL] | Compound | VR (Human alphaherpesvirus 1 [7])
4 | 3.54 (≈ 10.5 mM) | 3.31 (≈ 9.81 mM) | 3.38 (≈ 10 mM) | 0.975 | 0.911 | 0.969 | 71.9 (≈ 0.213 mM) |  |  |  |  |  |  |  |  | CCCC(=O)O[C@H]1C(n2cnc3c(N)ncnc32)O[C@H](CO)[C@@H]1O (some centres undefined) | 1.5
5 |  |  |  | 0.329 | 0.359 | 0.318 | 29.3 (≈ 0.0906 mM) | 13 (≈ 40.2 mM) | 11.1 (≈ 34.3 mM) | 11 (≈ 34 mM) | 0.336 | 0.335 |  |  |  | CCC(=O)O[C@H]1C(n2cnc3c(N)ncnc32)O[C@H](CO)[C@@H]1O (some centres undefined) | 1.9
